Measurements collected from several papers.
Lines come from different studies, so protocols differ.
Target: Serine/threonine-protein kinase STK11 (STK11, Homo sapiens, UniProt Q15831)
One construct used (Q15831 1-433): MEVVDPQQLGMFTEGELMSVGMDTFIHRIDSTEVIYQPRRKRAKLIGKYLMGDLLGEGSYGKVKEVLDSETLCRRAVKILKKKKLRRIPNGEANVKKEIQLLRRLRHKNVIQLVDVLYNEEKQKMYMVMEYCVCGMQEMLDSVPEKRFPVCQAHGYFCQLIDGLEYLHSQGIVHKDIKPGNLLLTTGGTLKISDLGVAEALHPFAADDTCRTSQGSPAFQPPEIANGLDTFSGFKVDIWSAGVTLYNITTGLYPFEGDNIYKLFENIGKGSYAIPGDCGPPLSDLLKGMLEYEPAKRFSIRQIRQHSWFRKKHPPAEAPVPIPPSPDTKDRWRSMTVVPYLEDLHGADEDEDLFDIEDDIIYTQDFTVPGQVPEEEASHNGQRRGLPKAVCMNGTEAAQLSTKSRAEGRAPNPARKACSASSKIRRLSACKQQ

| SMILES | observed | action | technique | tested at | measurement | result |
| --- | --- | --- | --- | --- | --- | --- |
| N#Cc1ccc(NC(=O)Nc2ccccc2)cc1 | cell-free assay |  | competition with immobilised ligand | 25 µM | remaining binding | 85% |
| C#Cc1cnc(Nc2ccnc(CO)c2)nc1Nc1ccccc1S(C)(=O)=NC#N (stereo not drawn) | cell-free assay |  |  | 1 µM | remaining signal | 45% |
| CC(C)S(=O)(=O)c1ccc2nccc(Nc3ccc4sc(C5CCCC5)nc4c3)c2c1 | enzyme activity | inhibitor |  | 1 µM | activity vs control | 109% |
| CCCCC(=O)Nc1ccc(-c2ccc3ncn(CCC)c(=O)c3c2)cn1 | binding |  | competition with immobilised ligand | 0.5 µM | remaining binding | 84% |
| COc1ccc2[nH]c3c4[nH]c5ccc(OC)cc5c4c4c(c3c2c1)C(=O)NC4=O | binding |  | competition with immobilised ligand | 1 µM | remaining binding | 99% |
| CO[C@@H]1[C@H](N(C)C(=O)c2ccccc2)C[C@H]2O[C@]1(C)n1c3ccccc3c3c4c(c5c6ccccc6n2c5c31)C(=O)NC4 | enzyme activity | inhibitor |  | 1 µM | inhibition | 94% |
| C[C@H]1CC[C@H](n2c3cnccc3c3cnc(Nc4ccc5c(n4)CCN(C(=O)CO)C5)nc32)CC1 | binding |  | competition with immobilised ligand | 1 µM | remaining binding | 71% |
| C=CC(=O)N1CCC([C@@H]2CCNc3c(C(N)=O)c(-c4ccc(Oc5ccccc5)cc4)nn32)CC1 | enzyme activity | inhibitor |  | 1 µM | inhibition | 10% |
| COc1ccc2oc(-c3ccc4nc(N)oc4c3)c/c(=N\c3ccccc3NC(=O)CCN)c2c1 | binding |  |  | 1 µM | remaining binding | 99% |
